Assay results reported in ChEMBL document CHEMBL5058577, “EUbOPEN Chemogenomics Library 2 (Multiplex)” (2022).

System: Fibroblast
Assay: Multiplex assay against human fibroblast
Assay type: toxicity, cell-based
Method in brief: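 Live cells carried four stains from seeding: Hoechst33342, BioTracker Green Microtubule Cytoskeleton Dye, MitoTracker Red and Annexin V Alexa Fluor 680. They were imaged on a CQ1 microscope at 37°C and 5% CO2 after compound addition. Using CellPathfinder machine-learning gating, cells were split into Hoechst high-intensity objects or normal cells, normal cells into healthy, pyknosed or fragmented nuclei, and pyknosed cells into mitotic or apoptotic; tubulin, mitochondrial-mass and membrane-permeability phenotypes are per cents of healthy-nucleus cells.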

[1] = 12 h, 1 µM, compound concentration 1 uM, replicate 1
[2] = 12 h, 1 µM, compound concentration 1 uM, replicate 2
[3] = 12 h, 10 µM, compound concentration 10 uM, replicate 1
[4] = 12 h, 10 µM, compound concentration 10 uM, replicate 2
[5] = 24 h, 1 µM, compound concentration 1 uM, replicate 1
[6] = 24 h, 1 µM, compound concentration 1 uM, replicate 2
[7] = 24 h, 10 µM, compound concentration 10 uM, replicate 1
[8] = 24 h, 10 µM, compound concentration 10 uM, replicate 2
[9] = 48 h, 1 µM, compound concentration 1 uM, replicate 1
[10] = 48 h, 1 µM, compound concentration 1 uM, replicate 2
[11] = 48 h, 10 µM, compound concentration 10 uM, replicate 1
[12] = 48 h, 10 µM, compound concentration 10 uM, replicate 2

Cc1sc2c(c1C)C(c1ccc(Cl)cc1)=N[C@H](CC(=O)OC(C)(C)C)c1nnc(C)n1-2
Population Apoptotic (%) [1]: 43% | Population Fragmented Nuclei (%) [1]: 15% | Population Healthy Nuclei (%) [1]: 62% | Population Hoechst High Intensity Objects (%) [1]: 2% | Population Membrane Permeable-Phenotype (%) [1]: 0% | Population Mitochondria Different-Phenotype (%) [1]: 5% | Population Mitotic Cells (%) [1]: 56% | Population Normal (%) [1]: 97% | Population Pyknosed Nuclei (%) [1]: 22% | Population Tubulin-Different-Phenotype (%) [1]: 30% | Total Cell Count [1]: 180 | Population Apoptotic (%) [2]: 33% | Population Fragmented Nuclei (%) [2]: 26% | Population Healthy Nuclei (%) [2]: 51% | Population Hoechst High Intensity Objects (%) [2]: 5% | Population Membrane Permeable-Phenotype (%) [2]: 15% | Population Mitochondria Different-Phenotype (%) [2]: 10% | Population Mitotic Cells (%) [2]: 66% | Population Normal (%) [2]: 94% | Population Tubulin-Different-Phenotype (%) [2]: 46% | Total Cell Count [2]: 159 | Population Apoptotic (%) [3]: 43% | Population Fragmented Nuclei (%) [3]: 19% | Population Healthy Nuclei (%) [3]: 55% | Population Hoechst High Intensity Objects (%) [3]: 7% | Population Membrane Permeable-Phenotype (%) [3]: 0% | Population Mitochondria Different-Phenotype (%) [3]: 15% | Population Mitotic Cells (%) [3]: 56% | Population Normal (%) [3]: 92% | Population Pyknosed Nuclei (%) [3]: 25% | Population Tubulin-Different-Phenotype (%) [3]: 90% | Total Cell Count [3]: 128 | Population Apoptotic (%) [4]: 51% | Population Fragmented Nuclei (%) [4]: 30% | Population Healthy Nuclei (%) [4]: 39% | Population Hoechst High Intensity Objects (%) [4]: 5% | Population Membrane Permeable-Phenotype (%) [4]: 4% | Population Mitochondria Different-Phenotype (%) [4]: 20% | Population Mitotic Cells (%) [4]: 48% | Population Normal (%) [4]: 94% | Population Pyknosed Nuclei (%) [4]: 29% | Population Tubulin-Different-Phenotype (%) [4]: 95% | Total Cell Count [4]: 169 | Population Apoptotic (%) [5]: 82% | Population Fragmented Nuclei (%) [5]: 17% | Population Healthy Nuclei (%) [5]: 60% | Population Hoechst High Intensity Objects (%) [5]: 2% | Population Membrane Permeable-Phenotype (%) [5]: 0% | Population Mitochondria Different-Phenotype (%) [5]: 2% | Population Mitotic Cells (%) [5]: 17% | Population Normal (%) [5]: 97% | Population Pyknosed Nuclei (%) [5]: 21% | Population Tubulin-Different-Phenotype (%) [5]: 29% | Total Cell Count [5]: 186 | Population Apoptotic (%) [6]: 46% | Population Fragmented Nuclei (%) [6]: 29% | Population Healthy Nuclei (%) [6]: 50% | Population Hoechst High Intensity Objects (%) [6]: 6% | Population Membrane Permeable-Phenotype (%) [6]: 11% | Population Mitochondria Different-Phenotype (%) [6]: 5% | Population Mitotic Cells (%) [6]: 53% | Population Normal (%) [6]: 93% | Population Pyknosed Nuclei (%) [6]: 20% | Population Tubulin-Different-Phenotype (%) [6]: 51% | Total Cell Count [6]: 149 | Population Apoptotic (%) [7]: 75% | Population Fragmented Nuclei (%) [7]: 16% | Population Healthy Nuclei (%) [7]: 69% | Population Hoechst High Intensity Objects (%) [7]: 8% | Population Membrane Permeable-Phenotype (%) [7]: 2% | Population Mitochondria Different-Phenotype (%) [7]: 19% | Population Mitotic Cells (%) [7]: 25% | Population Normal (%) [7]: 91% | Population Pyknosed Nuclei (%) [7]: 14% | Population Tubulin-Different-Phenotype (%) [7]: 76% | Total Cell Count [7]: 123 | Population Apoptotic (%) [8]: 51% | Population Fragmented Nuclei (%) [8]: 26% | Population Healthy Nuclei (%) [8]: 45% | Population Hoechst High Intensity Objects (%) [8]: 4% | Population Membrane Permeable-Phenotype (%) [8]: 4% | Population Mitochondria Different-Phenotype (%) [8]: 26% | Population Mitotic Cells (%) [8]: 48% | Population Normal (%) [8]: 95% | Population Pyknosed Nuclei (%) [8]: 27% | Population Tubulin-Different-Phenotype (%) [8]: 87% | Total Cell Count [8]: 165 | Population Apoptotic (%) [9]: 63% | Population Fragmented Nuclei (%) [9]: 19% | Population Healthy Nuclei (%) [9]: 66% | Population Hoechst High Intensity Objects (%) [9]: 5% | Population Membrane Permeable-Phenotype (%) [9]: 0% | Population Mitochondria Different-Phenotype (%) [9]: 2% | Population Mitotic Cells (%) [9]: 36% | Population Normal (%) [9]: 94% | Population Pyknosed Nuclei (%) [9]: 13% | Population Tubulin-Different-Phenotype (%) [9]: 28% | Total Cell Count [9]: 170 | Population Apoptotic (%) [10]: 53% | Population Fragmented Nuclei (%) [10]: 29% | Population Healthy Nuclei (%) [10]: 49% | Population Membrane Permeable-Phenotype (%) [10]: 12% | Population Mitochondria Different-Phenotype (%) [10]: 10% | Population Mitotic Cells (%) [10]: 46% | Population Normal (%) [10]: 95% | Population Pyknosed Nuclei (%) [10]: 21% | Population Tubulin-Different-Phenotype (%) [10]: 69% | Total Cell Count [10]: 140 | Population Apoptotic (%) [11]: 50% | Population Fragmented Nuclei (%) [11]: 21% | Population Healthy Nuclei (%) [11]: 66% | Population Hoechst High Intensity Objects (%) [11]: 1% | Population Membrane Permeable-Phenotype (%) [11]: 1% | Population Mitochondria Different-Phenotype (%) [11]: 13% | Population Mitotic Cells (%) [11]: 50% | Population Normal (%) [11]: 98% | Population Pyknosed Nuclei (%) [11]: 12% | Population Tubulin-Different-Phenotype (%) [11]: 70% | Total Cell Count [11]: 134 | Population Apoptotic (%) [12]: 63% | Population Fragmented Nuclei (%) [12]: 35% | Population Healthy Nuclei (%) [12]: 51% | Population Membrane Permeable-Phenotype (%) [12]: 4% | Population Mitochondria Different-Phenotype (%) [12]: 9% | Population Mitotic Cells (%) [12]: 36% | Population Pyknosed Nuclei (%) [12]: 13% | Population Tubulin-Different-Phenotype (%) [12]: 88% | Total Cell Count [12]: 170
